Data on 28 molecules can be found in ChEMBL document CHEMBL3853305, “Synthesis, characterization and antitubercular activities of novel pyrrolyl hydrazones and their Cu-complexes” (Eur J Med Chem, 2016).

For series [1], the system named is Mycobacterium tuberculosis. In words: Antitubercular activity against Mycobacterium tuberculosis H37Rv after 5 days by microplate alamar blue assay. It is filed as functional. Conditions: for MIC: Mycobacterium tuberculosis, H37Rv, 120 h. The gist of the method:
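Middlebrook 7H9 broth; serial dilutions of 0.2–100 μg/mL made in the plate. Incubated at 37°C for 5 days, then 1:1 alamar blue/10% Tween 80 added and incubated 24 h. MIC is the lowest concentration that prevents the blue-to-pink change. Ethambutol and rifampicin were standards.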

Series [2] can be described thus: Cytotoxicity against human A549 cells assessed as decrease in cell viability after 72 hrs by MTT assay. It is filed as toxicity, cell-based. The gist of the method:
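Human A549 lung adenocarcinoma cells; viability read as cellular MTT conversion to formazan in a non-radioactive cell proliferation kit. Cisplatin was the positive control. IC50 values are means ± SEM of three independent experiments.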
On the technique in general: Tetrazolium assays rely on reduction of a dye to a coloured formazan, in cell work by metabolically active cells.

In series [3] the target is T1, Enoyl-[acyl-carrier-protein] reductase [NADH] (Mycobacterium tuberculosis, UniProt P9WGR1).
T1 sequence (P9WGR1 whole entry): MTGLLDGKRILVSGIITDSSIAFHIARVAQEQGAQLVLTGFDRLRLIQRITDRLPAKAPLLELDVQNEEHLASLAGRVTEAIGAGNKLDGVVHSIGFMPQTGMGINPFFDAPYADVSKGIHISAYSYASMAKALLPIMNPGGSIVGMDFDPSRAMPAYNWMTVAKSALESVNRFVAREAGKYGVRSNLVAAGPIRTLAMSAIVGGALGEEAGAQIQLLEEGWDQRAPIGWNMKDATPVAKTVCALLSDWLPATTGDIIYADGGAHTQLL
Description: Inhibition of His6-tagged recombinant Mycobacterium tuberculosis InhA expressed in protease-deficient Escherichia coli (BL21) using trans-2-dodecenoyl-coenzyme A as substrate assessed as NADH oxidation. The gist of the method: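 InhA-6xHis from E. coli BL21 (pHAT5/InhA), induced overnight with 1 mM IPTG at 20°C, purified on Ni-NTA and desalted. Assay at 25°C in 30 mM PIPES, 150 mM NaCl, pH 6.8, with 250 μM NADH, 50 μM DDCoA and 5% DMSO final. Compound screened at 50 μM. % inhibition taken from slopes with and without inhibitor. Triclosan was the reference.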

Each structure is given as a SMILES string. ≈ marks a conversion by molar mass, not a printed value.

As to `CC[C@@H](CO)NCCN[C@@H](CC)CO` [ETHAMBUTOL], the MIC (as a rule, the lowest concentration found to suppress growth) in series [1] is 0.5 µg/mL (≈ 2.45 µM). As to `C/C(=N\NC(=O)c1ccc(-n2cccc2)cc1)C(=O)Nc1ccc(F)cc1`, in series [1], the “-logMIC” value came out at 5.2 and the MIC came to 6.25 µg/mL (≈ 17.2 µM). For `C/C(=N\NC(=O)c1ccc(-n2cccc2)cc1)C(=O)Nc1ccccc1F`, in that order: 4.3 and 25 µg/mL (≈ 68.6 µM). For `C/C(=N\NC(=O)c1ccc(-n2cccc2)cc1)C(=O)Nc1cccc(Br)c1`, in that order: 4.9 and 12.5 µg/mL (≈ 29.4 µM).

On to `C/C(CCC(=O)Nc1cccc(Cl)c1)=N\NC(=O)c1ccc(-n2cccc2)cc1`, for which the minimal inhibitory concentration (MIC) in series [1] was determined as 12.5 µg/mL (≈ 30.6 µM). For the molecule `C/C(CCC(=O)Nc1ccc(Br)cc1)=N\NC(=O)c1ccc(-n2cccc2)cc1`, in series [1], the “-logMIC” value worked out at 5.2 and the minimal inhibitory concentration (MIC) amounted to 6.25 µg/mL (≈ 13.8 µM). For `C/C(CCC(=O)Nc1cccc(Br)c1)=N\NC(=O)c1ccc(-n2cccc2)cc1`, the “-logMIC” value in series [1] is 4.9. As for `C/C(=N/NC(=O)c1ccc(-n2cccc2)cc1)C(N)=O`, in series [1], the “-logMIC” value came out at 4.3 and inhibition of growth (MIC) required 50 µg/mL (≈ 185 µM). Taken in the same sequence, the figures for `C/C(CCC(=O)Nc1ccccc1F)=N\NC(=O)c1ccc(-n2cccc2)cc1` were 4.6 and 25 µg/mL (≈ 63.7 µM). Taken in the same sequence, the figures for `COc1ccc(NC(=O)/C(C)=N/NC(=O)c2ccc(-n3c(C)ccc3C)cc2)cc1` were 4.6 and 25 µg/mL (≈ 61.8 µM).

For `C/C(=N\NC(=O)c1ccc(-n2cccc2)cc1)C(=O)Nc1c(Cl)cccc1Cl`, in series [1], the “-logMIC” value worked out at 4.6 and the MIC is 25 µg/mL (≈ 60.2 µM). Taken in the same sequence, the figures for `C/C(CCC(=O)Nc1cc(Cl)cc(Cl)c1)=N\NC(=O)c1ccc(-n2cccc2)cc1` were 4.6 and 25 µg/mL (≈ 56.4 µM). In the case of `CO[C@H]1/C=C/O[C@@]2(C)Oc3c(C)c(O)c4c(O)c(c(/C=N/N5CCN(C)CC5)c(O)c4c3C2=O)NC(=O)/C(C)=C\C=C\[C@H](C)[C@H](O)[C@@H](C)[C@@H](O)[C@@H](C)[C@H](OC(C)=O)[C@@H]1C` [RIFAMPIN], 0.4 µg/mL (≈ 0.486 µM) was the least that counted as inhibitory in series [1] (MIC). `C/C(CCC(=O)Nc1ccccc1Cl)=N\NC(=O)c1ccc(-n2cccc2)cc1`: in series [1], the “-logMIC” value turned out to be 4.6 and the MIC came out at 25 µg/mL (≈ 61.1 µM). On to `C/C(CCC(=O)Nc1ccc(Cl)cc1)=N\NC(=O)c1ccc(-n2cccc2)cc1`, for which, in series [1], the “-logMIC” value is listed as 5.5 and the minimum inhibitory concentration (MIC) worked out at 3.12 µg/mL (≈ 7.63 µM). Besides, in series [2], the IC50 (commonly the point on the concentration scale where inhibition reaches its midpoint) at 72 h was 406 µM.

Turning to `C/C(CCC(=O)Nc1ccccc1)=N\NC(=O)c1ccc(-n2cccc2)cc1`, in series [1], the “-logMIC” value is 4.3 and the minimal inhibitory concentration (MIC) is 50 µg/mL (≈ 134 µM).

`C/C(=N\NC(=O)c1ccc(-n2c(C)ccc2C)cc1)C(=O)Nc1c(Cl)cccc1Cl`: in series [1], the “-logMIC” value was found to be 4 and the minimum inhibitory concentration (MIC) worked out at 100 µg/mL (≈ 226 µM). Regarding `C/C(=N\NC(=O)c1ccc(-n2cccc2)cc1)C(=O)Nc1cccc(F)c1`, in series [1], the “-logMIC” value was determined as 4.58 and the lowest concentration to inhibit growth (MIC) was 12.5 µg/mL (≈ 34.3 µM). Taken in the same sequence, the figures for `C/C(CCC(=O)Nc1cccc(F)c1)=N\NC(=O)c1ccc(-n2cccc2)cc1` were 4.6 and 12.5 µg/mL (≈ 31.9 µM).

Regarding `C/C(=N\NC(=O)c1ccc(-n2cccc2)cc1)C(=O)Nc1cc(Br)cc(Br)c1`, in series [1], the “-logMIC” value turned out to be 4.9 and the MIC was 12.5 µg/mL (≈ 24.8 µM). Consider `C/C(=N\NC(=O)c1ccc(-n2cccc2)cc1)C(=O)Nc1cc(Cl)cc(Cl)c1`, for which, in series [1], the “-logMIC” value was 4.9 and the lowest concentration to inhibit growth (MIC) was 12.5 µg/mL (≈ 30.1 µM). On to `C/C(CCC(=O)Nc1ccc(F)cc1)=N\NC(=O)c1ccc(-n2cccc2)cc1`, for which, in series [1], the “-logMIC” value is 5.5 and the MIC was 3.12 µg/mL (≈ 7.95 µM). The half-maximal inhibitory concentration (IC50) at 72 h in series [2] worked out at 438 µM. Also, in series [3], the half-inhibitory concentration (IC50) was determined as 7.69 µM. For `COc1ccccc1NC(=O)CC/C(C)=N/NC(=O)c1ccc(-n2cccc2)cc1`, in series [1], the “-logMIC” value amounted to 4 and the minimal inhibitory concentration (MIC) is 100 µg/mL (≈ 247 µM). As to `COc1ccc(NC(=O)/C(C)=N/NC(=O)c2ccc(-n3cccc3)cc2)cc1`, in series [1], the “-logMIC” value is 4.3 and the minimal inhibitory concentration (MIC) was 50 µg/mL (≈ 133 µM). With `NNC(=O)c1ccncc1` [ISONIAZID], the half-maximal inhibitory concentration (IC50) at 72 h in series [2] was > 450 µM. Turning to `C/C(=N\NC(=O)c1ccc(-n2cccc2)cc1)C(=O)Nc1ccc(Br)cc1`, in series [1], the “-logMIC” value was found to be 5.5 and the lowest concentration to inhibit growth (MIC) was 3.12 µg/mL (≈ 7.34 µM). The half-inhibitory concentration (IC50) at 72 h in series [2] is 441 µM. As to `C/C(=N\NC(=O)c1ccc(-n2c(C)ccc2C)cc1)C(=O)Nc1ccc(Br)cc1`, in series [1], the “-logMIC” value is 5.2 and the MIC was 6.25 µg/mL (≈ 13.8 µM). Consider `COc1cccc(NC(=O)/C(C)=N/NC(=O)c2ccc(-n3cccc3)cc2)c1`, for which, in series [1], the “-logMIC” value is on record as 4.3 and it took 50 µg/mL (≈ 133 µM) to inhibit growth (MIC).
